According to ChEMBL document CHEMBL1128288, “7-Azetidinylquinolones as antibacterial agents. 3. Synthesis, properties and structure-activity relationships of the stereoisomers containing a 7-(3-amino-2-methyl-1-azetidinyl) moiety” (J Med Chem, 1995):
≈ marks a conversion by molar mass, not a printed value.

How the values were obtained:
Assay type in all cases: functional
[1] = tested on: Morganella morganii; assay: In vitro antibacterial activity measured as minimum inhibitory concentration was evaluated on morganella morganii ATCC 8019 (Mm).; conditions: Morganella morganii, ATCC 8019; read-out: MIC
How it was run: (§1)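 Serial 2-fold agar dilution in Mueller Hinton medium, run side by side with reference quinolones. Inoculum 10^5 cfu/mL; compound range 0.007–16 µg/mL.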

[2] = tested on: Escherichia coli; assay: In vitro antibacterial activity measured as minimum inhibitory concentration, was evaluated on Escherichia coli ATCC 23559(Ec).; conditions: Escherichia coli, ATCC 23559; read-out: MIC; how it was run: as §1
[3] = tested on: Enterococcus faecalis; assay: In vitro antibacterial activity measured as minimum inhibitory concentration was evaluated on Streptococcus faecalis ATCC 10541 (Sf).; conditions: Enterococcus faecalis, ATCC 10541; read-out: MIC; how it was run: as §1
[4] = tested on: Klebsiella pneumoniae; assay: In vitro antibacterial activity measured as minimum inhibitory concentration was evaluated on klebsiella pneumoniae ATCC 10031 (Kp).; conditions: Klebsiella pneumoniae, ATCC 10031; read-out: MIC
How it was run: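 Serial 2-fold agar dilution in Mueller Hinton medium, run side by side with reference quinolones.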

[5] = tested on: Pseudomonas aeruginosa; assay: In vitro antibacterial activity measured as minimum inhibitory concentration was evaluated on Pseudomonas aeruginosa ATCC 10145 (Pa).; conditions: Pseudomonas aeruginosa, ATCC 10145; read-out: MIC; how it was run: as §1
[6] = tested on: Proteus vulgaris; assay: In vitro antibacterial activity measured as minimum inhibitory concentration was evaluated on proteus vulgaris ATCC 8427 (Pv).; conditions: Proteus vulgaris, ATCC 8427; read-out: MIC; how it was run: as §1
[7] = tested on: Enterobacter cloacae; assay: In vitro antibacterial activity measured as minimum inhibitory concentration, was evaluated on Enterobacter cloacae ATCC 23355 (Ecl).; conditions: Enterobacter cloacae, ATCC 23355; read-out: MIC
[8] = tested on: Staphylococcus aureus; assay: In vitro antibacterial activity measured as minimum inhibitory concentration was evaluated on Staphylococcus aureus ATCC 25178 (Sa).; conditions: Staphylococcus aureus, ATCC 25178; read-out: MIC; how it was run: as §1
[9] = tested on: Bacillus cereus; assay: In vitro antibacterial activity measured as minimum inhibitory concentration was evaluated on Bacillus cereus ATCC 11778 (Bc).; conditions: Bacillus cereus, ATCC 11778; read-out: MIC; how it was run: as §1
[10] = tested on: Bacillus subtilis; assay: In vitro antibacterial activity measured as minimum inhibitory concentration was evaluated on Bacillus subtilis ATCC 6633(Bs).; conditions: Bacillus subtilis, ATCC 6633; read-out: MIC; how it was run: as §1
[11] = tested on: Staphylococcus epidermidis; assay: In vitro antibacterial activity measured as minimum inhibitory concentration was evaluated on Staphylococcus epidermidis ATCC 155-1 (Se).; conditions: Staphylococcus epidermidis, ATCC 155-1; read-out: MIC; how it was run: as §1
[12] = tested on: Escherichia coli; assay: In vivo efficacy as ED50 against Escherichia coli HM-42 by oral administration in mice.; conditions: Escherichia coli, po; read-out: ED50
How it was run: (§2)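 Mice, 4 groups of 10, infected intraperitoneally with slightly more than the LD100 of the organism. A single oral dose was given immediately after infection, with four doses (one per group) chosen from in vitro activity. Survival was scored after one week. ED50 (total dose, mg/kg, protecting 50%) was interpolated among group survival rates.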

[13] = tested on: Pseudomonas aeruginosa; assay: In vivo efficacy as ED50 against Pseudomonas aeruginosa HS-116 by oral administration in mice.; conditions: Pseudomonas aeruginosa, po; read-out: ED50; how it was run: as §2
[14] = tested on: Staphylococcus aureus; assay: In vivo efficacy as ED50 against Staphylococcus aureus HS-93 by oral administration in mice.; conditions: Staphylococcus aureus, po; read-out: ED50; how it was run: as §2

Row | MIC [1] | MIC [2] | MIC [3] | MIC [4] | MIC [5] | MIC [6] | MIC [7] | MIC [8] | MIC [9] | MIC [10] | MIC [11] | SMILES | ED50 [12] | ED50 [13] | ED50 [14]
1 |  | 0.12 µg/mL (≈ 0.298 µM) | 2 µg/mL (≈ 4.96 µM) |  | 2 µg/mL (≈ 4.96 µM) | 0.5 µg/mL (≈ 1.24 µM) |  |  |  |  |  | CC1C(N)CN1c1c(F)cc2c(=O)c(C(=O)O)cn(-c3ccc(F)cc3)c2c1F (stereo not given) | 2.5 mg/kg | 55 mg/kg | 5.7 mg/kg
2 |  | 0.12 µg/mL (≈ 0.297 µM) | 1 µg/mL (≈ 2.47 µM) | 0.06 µg/mL (≈ 0.148 µM) | 1 µg/mL (≈ 2.47 µM) | 1 µg/mL (≈ 2.47 µM) |  |  |  | 0.06 µg/mL (≈ 0.148 µM) |  | CC1C(N)CN1c1nc2c(cc1F)c(=O)c(C(=O)O)cn2-c1ccc(F)cc1F (stereo not given) | 3.3 mg/kg | 140 mg/kg | 8.9 mg/kg
3 |  | 0.03 µg/mL (≈ 0.0685 µM) |  |  | 0.5 µg/mL (≈ 1.14 µM) |  |  |  | 0.03 µg/mL (≈ 0.0685 µM) | 0.03 µg/mL (≈ 0.0685 µM) | 0.06 µg/mL (≈ 0.137 µM) | CC1C(N)CN1c1c(F)cc2c(=O)c(C(=O)O)cn(-c3ccc(F)cc3F)c2c1Cl (stereo not given) |  |  | 
4 | 0.5 µg/mL (≈ 1.14 µM) | 0.25 µg/mL (≈ 0.571 µM) | 2 µg/mL (≈ 4.57 µM) | 0.5 µg/mL (≈ 1.14 µM) | 2 µg/mL (≈ 4.57 µM) | 1 µg/mL (≈ 2.28 µM) | 0.25 µg/mL (≈ 0.571 µM) | 0.25 µg/mL (≈ 0.571 µM) | 1 µg/mL (≈ 2.28 µM) | 0.12 µg/mL (≈ 0.274 µM) | 0.5 µg/mL (≈ 1.14 µM) | C[C@@H]1[C@@H](N)CN1c1c(F)cc2c(=O)c(C(=O)O)cn(-c3ccc(F)cc3F)c2c1Cl |  |  | 

More lines, now with the values behind:

Row | SMILES | MIC [1] | MIC [2] | MIC [3] | MIC [4] | MIC [5] | MIC [6] | MIC [7] | MIC [8] | MIC [9] | MIC [10] | MIC [11] | ED50 [12] | ED50 [13] | ED50 [14]
5 | CCNCC1(C)CN(c2c(F)cc3c(=O)c(C(=O)O)cn4c3c2OC[C@@H]4C)C1 | 1 µg/mL (≈ 2.57 µM) | 0.25 µg/mL (≈ 0.642 µM) | 2 µg/mL (≈ 5.14 µM) | 1 µg/mL (≈ 2.57 µM) | 8 µg/mL (≈ 20.5 µM) | 1 µg/mL (≈ 2.57 µM) | 0.5 µg/mL (≈ 1.28 µM) | 0.5 µg/mL (≈ 1.28 µM) | 0.5 µg/mL (≈ 1.28 µM) | 0.06 µg/mL (≈ 0.154 µM) | 0.25 µg/mL (≈ 0.642 µM) |  |  | 
6 | CC1C(N)CN1c1c(F)c(N)c2c(=O)c(C(=O)O)cn(C3CC3)c2c1F (stereo not given) | 0.015 µg/mL (≈ 0.0412 µM) | 0.015 µg/mL (≈ 0.0412 µM) | 0.06 µg/mL (≈ 0.165 µM) | 0.015 µg/mL (≈ 0.0412 µM) |  | 0.06 µg/mL (≈ 0.165 µM) | 0.015 µg/mL (≈ 0.0412 µM) | 0.015 µg/mL (≈ 0.0412 µM) | 0.015 µg/mL (≈ 0.0412 µM) | 0.015 µg/mL (≈ 0.0412 µM) | 0.015 µg/mL (≈ 0.0412 µM) | 4.2 mg/kg | 102 mg/kg | 8.7 mg/kg
7 | CC1C(N)CN1c1nc2c(cc1F)c(=O)c(C(=O)O)cn2C1CC1 (stereo not given) | 0.03 µg/mL (≈ 0.0903 µM) | 0.03 µg/mL (≈ 0.0903 µM) |  | 0.03 µg/mL (≈ 0.0903 µM) | 0.5 µg/mL (≈ 1.5 µM) | 0.06 µg/mL (≈ 0.181 µM) | 0.03 µg/mL (≈ 0.0903 µM) |  | 0.06 µg/mL (≈ 0.181 µM) | 0.03 µg/mL (≈ 0.0903 µM) |  | 3.5 mg/kg | 95 mg/kg | 13.8 mg/kg
8 | CC1C(N)CN1c1cc2c(cc1F)c(=O)c(C(=O)O)cn2C1CC1 (stereo not given) | 0.03 µg/mL (≈ 0.0905 µM) | 0.015 µg/mL (≈ 0.0453 µM) |  | 0.03 µg/mL (≈ 0.0905 µM) |  | 0.06 µg/mL (≈ 0.181 µM) | 0.03 µg/mL (≈ 0.0905 µM) |  | 0.06 µg/mL (≈ 0.181 µM) | 0.03 µg/mL (≈ 0.0905 µM) |  | 3.5 mg/kg | 108 mg/kg | 22.3 mg/kg
9 | C[C@H]1COc2c(N3CC(N(C)C)C3)c(F)cc3c(=O)c(C(=O)O)cn1c23 | 0.12 µg/mL (≈ 0.332 µM) | 0.06 µg/mL (≈ 0.166 µM) | 2 µg/mL (≈ 5.53 µM) | 0.015 µg/mL (≈ 0.0415 µM) | 4 µg/mL (≈ 11.1 µM) | 0.25 µg/mL (≈ 0.692 µM) | 0.06 µg/mL (≈ 0.166 µM) | 0.12 µg/mL (≈ 0.332 µM) | 0.06 µg/mL (≈ 0.166 µM) | 0.015 µg/mL (≈ 0.0415 µM) | 0.12 µg/mL (≈ 0.332 µM) |  |  | 
10 | C[C@H]1COc2c(N3CC(C)(N(C)C)C3)c(F)cc3c(=O)c(C(=O)O)cn1c23 | 0.25 µg/mL (≈ 0.666 µM) | 0.12 µg/mL (≈ 0.32 µM) | 2 µg/mL (≈ 5.33 µM) | 0.12 µg/mL (≈ 0.32 µM) | 4 µg/mL (≈ 10.7 µM) | 0.5 µg/mL (≈ 1.33 µM) | 0.5 µg/mL (≈ 1.33 µM) | 0.25 µg/mL (≈ 0.666 µM) | 0.5 µg/mL (≈ 1.33 µM) | 0.06 µg/mL (≈ 0.16 µM) | 0.12 µg/mL (≈ 0.32 µM) |  |  | 
11 | Cc1c(F)c(N2C[C@H](N)[C@H]2C)nc2c1c(=O)c(C(=O)O)cn2-c1ccc(F)cc1F | 0.25 µg/mL (≈ 0.598 µM) | 0.06 µg/mL (≈ 0.143 µM) | 0.25 µg/mL (≈ 0.598 µM) | 0.12 µg/mL (≈ 0.287 µM) | 0.5 µg/mL (≈ 1.2 µM) | 1 µg/mL (≈ 2.39 µM) | 0.12 µg/mL (≈ 0.287 µM) | 0.06 µg/mL (≈ 0.143 µM) | 0.06 µg/mL (≈ 0.143 µM) | 0.015 µg/mL (≈ 0.0359 µM) | 0.06 µg/mL (≈ 0.143 µM) |  |  | 
